What was measured:
HEK293 [1] = experiment: Cytotoxicity against HEK293 cells expressing UGT1A3 assessed as decrease in cell viability at 1 mM measured at 24 hrs by MTT assay; format: ADME, cell-based; conditions: human, hek293, 24 h, 1000 µM
HEK293 [2] = experiment: Cytotoxicity against HEK293 cells expressing UGT1A4 assessed as decrease in cell viability at 1 mM measured at 24 hrs by MTT assay; format: ADME, cell-based; conditions: human, hek293, 24 h, 1000 µM
HEK293 [3] = experiment: Cytotoxicity against HEK293 cells expressing UGT assessed as decrease in cell viability at 1 mM measured up to 72 hrs by MTT assay; format: ADME, cell-based; conditions: human, hek293, 72 h, 1000 µM
Summary of the method: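 Mock and UGT1A3/UGT1A4 stable HEK293 cells given drug for up to 72 h; viability measured by WST-8-based MTT assay.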

HEK293 [4] = experiment: Genotoxicity in HEK293 cells expressing UGT1A3 assessed as DNA strand breaks at 1 mM after 24 hrs by comet assay; format: toxicity, cell-based; conditions: human, hek293, 24 h, 1000 µM
Summary of the method: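 Alkaline comet assay: HEK/UGT1A3 cells seeded 24 h before, treated 24 h in DMEM with 0.5% FBS (vehicle 0.1% DMSO; MMS 0.1 mM positive control). Cells embedded in LMP agarose, lysed 1 h at 4°C at pH 10, unwound 30 min in NaOH/EDTA, electrophoresed 300 mA 20 min, ethidium-stained; tail moment scored on 150-180 comets over >3 experiments, median (IQR).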

HEK293 [5] = experiment: Genotoxicity in HEK293 cells expressing UGT1A3 assessed as DNA strand breaks at 0.1 mM after 24 hrs by comet assay; format: toxicity, cell-based; conditions: human, hek293, 24 h, 100 µM
Summary of the method: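 HEK293 cells stably expressing UGT1A3, seeded 24 h before treatment and exposed 24 h in 0.5% FBS DMEM (vehicle 0.1% DMSO). Alkaline comet assay: low-melting agarose embedding, lysis pH 10 for 1 h at 4°C, 30 min unwinding in NaOH/EDTA, electrophoresis 300 mA for 20 min, ethidium bromide stain. Tail extent moment scored on 150-180 cells over more than 3 experiments, median (IQR).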

Structure (SMILES)	Activity (HEK293 [1])	further results
CC1=C(CC(=O)O)c2cc(F)ccc2/C1=C\c1ccc([S+](C)[O-])cc1 (stereo unspecified)	Non-toxic	–
CC(=O)Oc1ccccc1C(=O)O [ASPIRIN]	Non-toxic	–
CC(C)(Oc1ccc(CCNC(=O)c2ccc(Cl)cc2)cc1)C(=O)O [BEZAFIBRATE]	Non-toxic	–
CC(C)(Oc1ccc(Cl)cc1)C(=O)O [CLOFIBRIC ACID]	Non-toxic	Activity (HEK293 [2]): Non-toxic; Activity (HEK293 [3]): Non-toxic; Activity (HEK293 [4]): Toxic
CC(C(=O)O)c1ccc(-c2ccccc2)c(F)c1 (stereo unspecified) [FLURBIPROFEN]	Non-toxic	–
NS(=O)(=O)c1cc(C(=O)O)c(NCc2ccco2)cc1Cl [FUROSEMIDE]	Non-toxic	–
Cc1ccc(C)c(OCCCC(C)(C)C(=O)O)c1 [GEMFIBROZIL]	Non-toxic	Activity (HEK293 [2]): Non-toxic; Activity (HEK293 [3]): Non-toxic
COc1ccc2c(c1)c(CC(=O)O)c(C)n2C(=O)c1ccc(Cl)cc1 [INDOMETHACIN]	Non-toxic	–
Cc1cccc(Nc2ccccc2C(=O)O)c1C [MEFENAMIC ACID]	Non-toxic	–
COS(C)(=O)=O [METHANESULFONIC ACID METHYL ESTER]	–	Activity (HEK293 [5]): Toxic
COc1c(C)c2c(c(O)c1C/C=C(\C)CCC(=O)O)C(=O)OC2 [MYCOPHENOLIC ACID]	Non-toxic	–
O=C(O)c1cccnc1Nc1cccc(C(F)(F)F)c1 [NIFLUMIC ACID]	Non-toxic	–
CCCN(CCC)S(=O)(=O)c1ccc(C(=O)O)cc1 [PROBENECID]	Non-toxic	–
O=C(O)c1ccccc1O [SALICYLIC ACID]	Non-toxic	Activity (HEK293 [2]): Non-toxic; Activity (HEK293 [3]): Non-toxic
